GRK2 aptamer HTS: compounds blocking aptamer binding on GRK2 – biochemical, human GRK2, bead flow cytometry, HTS, primary screen; Beta-adrenergic receptor kinase 1 (Homo sapiens), P25098; FAM-aptamer displacement from GRK2; inhibition of aptamer binding, % at 10 µM; 330,000 compounds, 0.59% hits;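 active = inhibition of aptamer binding above 40%, roughly 3 SD of noise, on plates passing a quality check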;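 also: median bead fluorescence of bound FAM aptamer so fluorescent compounds give negative values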
Target sequence (P25098 whole entry, looked up): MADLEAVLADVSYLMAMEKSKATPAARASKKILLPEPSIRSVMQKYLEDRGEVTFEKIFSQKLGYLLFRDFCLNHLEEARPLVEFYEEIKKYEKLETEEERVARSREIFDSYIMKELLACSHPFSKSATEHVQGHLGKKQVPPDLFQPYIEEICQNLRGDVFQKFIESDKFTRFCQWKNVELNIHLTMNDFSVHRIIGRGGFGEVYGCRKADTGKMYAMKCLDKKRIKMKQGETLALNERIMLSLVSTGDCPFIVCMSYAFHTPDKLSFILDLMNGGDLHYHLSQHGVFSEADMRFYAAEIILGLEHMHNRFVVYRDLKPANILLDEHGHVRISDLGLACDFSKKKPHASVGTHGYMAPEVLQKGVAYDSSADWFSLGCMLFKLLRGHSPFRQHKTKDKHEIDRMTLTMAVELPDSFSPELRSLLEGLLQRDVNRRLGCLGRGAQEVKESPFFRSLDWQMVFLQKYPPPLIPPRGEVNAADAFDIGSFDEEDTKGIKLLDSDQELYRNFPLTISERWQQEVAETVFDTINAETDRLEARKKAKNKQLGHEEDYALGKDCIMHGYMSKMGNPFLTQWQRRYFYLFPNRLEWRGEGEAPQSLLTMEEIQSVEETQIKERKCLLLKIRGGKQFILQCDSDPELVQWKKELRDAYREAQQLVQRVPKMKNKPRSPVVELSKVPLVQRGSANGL
HCV NS3 hel inh: inhibitors of HCV NS3 helicase, primary screen, biochemical, Cy5 molecular beacon fluorescence; Hepatitis C virus NS3 helicase; NS3 helicase DNA unwinding; inhibition, % at 10.9 µM; 290,000 compounds, 0.56% hits; AID 1800, 2009;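 active = inhibition above the mean of all tested compounds plus 3 SD, set per campaign, cut at about 35% in these data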
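Assay system: hepatitis C virus NS3 helicase domain fragment enzyme. Also added: annealed dual-labelled DNA beacon duplex, ATP-started. Timing: 1 h reaction at 25 °C, ATP-initiated. Technique: Cy5 fluorescence at 0 and 60 min, beacon hairpin quenching. Evaluation: % inhibition of unwinding. Replication: one well per compound.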
FID counter: compounds displacing fluorescent DNA intercalator, primary screen, artefact control for HCV NS3 helicase inhibitor project, biochemical, FID fluorescence | 290,000 compounds, 0.17% hits | DNA fluorescent intercalator displacement | inhibition, % at 7.9 µM; in the data active = inhibition above about 37%;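 also: higher means more ethidium bromide displaced from hairpin DNA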
GPR7 antag: GPR7 receptor antagonists, primary screen, cell-based, fluorescence, single concentration. Neuropeptides B/W receptor type 1 (Homo sapiens), P48145. GPR7-expressing cells, fluorescence antagonist assay. inhibition, % at 4.4 µM. 290,000 compounds, 1.1% hits. AID 1861, 2009; in the data active = inhibition above about 16%, passing the limit was not always enough;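 also: cells stimulated with the agonist NPW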
DAGLB inhibitor: DAGLB lipase inhibitors, primary screen, biochemical, fluorescence, HTS; inhibition, % at 5.17 µM; 340,000 compounds, 0.059% hits; HEK293T DAGLB membrane lysate, EnzChek fluorogenic substrate; AID 504411, 2011; Diacylglycerol lipase-beta (Homo sapiens), Q8NCG7; in the data active = inhibition above about 34%
core dimer inh: inhibitors of HCV core protein dimerization, primary screen, biochemical, TR-FRET, high-throughput; TR-FRET GST/Flag-core106 dimerization, 1536-well; inhibition, % at 5 µM; 300,000 compounds, 0.33% hits; AID 1899, 2009;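 active = inhibition above the mean of all tested compounds plus 3 SD, set per screening campaign, cut at about 45% in these data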
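Test system: GST/Flag-tagged HCV core106 proteins; Medium: KF-containing HEPES buffer, pH 7.45, DTT, CHAPS, BSA; Times: compound-protein-antibody incubation 4 h at 22.5 °C; Detection: TR-FRET 671 and 617 nm emission; Benchmarks: wells lacking GST-core106 and wells with excess unlabelled core106.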
GPR7 antag conf: GPR7 receptor antagonists, confirmation, cell-based, fluorescence, single concentration. shares compounds with GPR7 antag. GPR7-expressing cells, calcium fluorescence antagonist mode. inhibition, % at 4.4 µM. 2,400 compounds, 52% hits. AID 1952, 2009; in the data active = inhibition above about 24%;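 also: stimulated with the GPR7 agonist NPW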
MCHR1 antag: MCHR1 antagonists in cells, counter-screen for GPR7 antagonist project, cell-based, fluorescence, human; shares compounds with GPR7 antag; MCHR1-expressing cells, fluorescence antagonist assay; inhibition, % at 4.4 µM; 2,400 compounds, 62% hits; in the data active = inhibition above about 22%
Of the large screens only hits and unclear results are named; the others gave an inactive call (follow-up assays come after a bar, where shown). A selection: hits, their analogues and other compounds. The true share with any hit is near 2.2%.

O=C1NC(=S)S/C1=C\c1coc2ccccc2c1=O	GPR7 antag 27 | GPR7 antag conf inactive | MCHR1 antag inactive
COc1ccc(CCNC(=O)c2ccc3c(c2)OCCO3)cc1	GPR7 antag 28 | GPR7 antag conf inactive | MCHR1 antag inactive
Cc1noc(/C=C/N(C)C)c1S(=O)(=O)N1CCCC(C(=O)N2CCCCC2)C1 (centres undefined)	GPR7 antag 27 | GPR7 antag conf inactive | MCHR1 antag inactive
N#C/C(=N/Nc1ccc([N+](=O)[O-])cc1)C(=N)N1CCCCC1	none (no result: GRK2 aptamer HTS, core dimer inh)
CCCN(CCC)c1nc(Cl)nc(NCc2ccco2)n1	GPR7 antag 21 | GPR7 antag conf inactive | MCHR1 antag inactive
CN1CCN(c2ccc(S(=O)(=O)N3CCCCC3)cc2NC(=O)Cc2ccc(Cl)cc2)CC1	GPR7 antag 25 | GPR7 antag conf 50 | MCHR1 antag 54
C=CCNCCCOc1ccc(Cl)cc1C(C)(C)C	GPR7 antag 25.5 | GPR7 antag conf 25.2 | MCHR1 antag 36.7
O=S(=O)(Cc1ccc(Cl)cc1)NCc1cccnc1	GPR7 antag 25 (no result: DAGLB inhibitor) | GPR7 antag conf inactive | MCHR1 antag inactive
CCOc1ccc2c(c1)C(=O)C(=O)N2CC1COc2ccccc2O1 (centres undefined)	none
Cc1nn(C)c(C)c1N1C(=O)c2cccc3c(Br)ccc(c23)C1=O	none
O=C(Nc1ccc(N2CCN(c3ncccc3C(F)(F)F)CC2)nc1)c1cccs1	GPR7 antag 21.3 | GPR7 antag conf 35.3 | MCHR1 antag 80.5
O=C(CSc1ccc(-c2ccccc2)nn1)NCc1ccco1	none
CC1(c2ccccc2)NC(=O)N(CC(=O)Nc2ccc3c(c2)OCO3)C1=O (centres undefined)	none
COc1ccc(OC)c(NC(=O)c2cccc(N3C(=O)C4C5C=CC(C6CC56)C4C3=O)c2)c1 (centres undefined)	GPR7 antag 24.1 | GPR7 antag conf inactive | MCHR1 antag 69.4
Cc1nc(NC(=O)CN2CC(C)OC(C)C2)sc1C(=O)N(C)C (centres undefined)	none
COC(=O)[C@@H](NC(=O)c1ccc2c(c1)S(=O)(=O)c1ccccc1C2=O)C(C)C	GPR7 antag 21.6 | GPR7 antag conf inactive | MCHR1 antag inactive
O=P(O)(OCc1ccccc1)OCc1ccccc1	none (no result: HCV NS3 hel inh, FID counter, GPR7 antag, core dimer inh)
O=Cc1ccc(-c2ccccc2C(=O)O)o1	none
Clc1ccc(OCCCN2CCc3ccccc3C2)c(Br)c1	none
COc1cc(C(=O)N/N=C/c2sccc2C)cc(OC)c1OC	GPR7 antag 28.2 (no result: GRK2 aptamer HTS, core dimer inh) | GPR7 antag conf 29.2 | MCHR1 antag 30.8
CN1CCN(c2ccccc2NC(=O)Cc2ccc(Cl)cc2)CC1	none (no result: GPR7 antag) | MCHR1 antag inactive
Cc1ccsc1C(=O)N1CCC(CO)(Cc2ccccc2)CC1	none
COc1ccc(Nc2ccc(C(=O)O)cc2[N+](=O)[O-])cc1	none
COC(=O)CC1C(=O)NCCN1C(=O)OC(C)(C)C (centres undefined)	none
CCOc1ccc(S(=O)(=O)Nc2nc3ccccc3nc2-n2ccc(=NC(=O)c3ccccc3C)cc2)cc1	GPR7 antag 23 | GPR7 antag conf inactive | MCHR1 antag inactive
Cc1[nH]c(C)c(S(=O)(=O)NCc2ccc(N(C)C)cc2)c1C(=O)N1CCCC1	none
Brc1cccc(CNc2nc3ccccc3n2CCN2CCOCC2)c1	none
CN(C)c1ccc(C(=O)NCc2ccc3c(c2)OCO3)cc1	none
CCOC(=O)c1cc(-c2ccc(OC)cc2F)nc2c1c(C)nn2CCC#N	GPR7 antag 29 | GPR7 antag conf 33 | MCHR1 antag 23
c1ccc(Nc2nnc(-c3cccnc3)s2)cc1	GPR7 antag 41 | GPR7 antag conf inactive | MCHR1 antag inactive
Cc1ccc(OCCOCCN2CCN(C)CC2)c(C(C)(C)C)c1	none
Cc1ccccc1NC(=O)C(C)OC(=O)C1CCCO1 (centres undefined)	none (no result: GRK2 aptamer HTS, HCV NS3 hel inh, FID counter, GPR7 antag, core dimer inh)
Cc1ccc(CNC(=O)CS(=O)(=O)c2cn(CC(=O)N3CCOCC3)c3ccccc23)cc1	none
Cc1ccc(-c2cc(C(=O)N/N=C\c3cnn(C)c3C)c3ccccc3n2)cc1C	none
CCCCOc1ccc(Br)cc1/C(C)=N/NC1=NCCN1	GPR7 antag 24 | GPR7 antag conf 36 | MCHR1 antag 60
C[C@H](CO)N1C[C@H](C)[C@@H](CN(C)Cc2ccccc2)Oc2c(NC(=O)C3CC3)cccc2C1=O	none (no result: HCV NS3 hel inh, FID counter, GPR7 antag, core dimer inh)
O=C(Nc1ccc(F)cc1)c1cccc(N2C(=O)C3C4C=CC(C5CC45)C3C2=O)c1 (centres undefined)	GPR7 antag 26.5 | GPR7 antag conf 24.4 | MCHR1 antag 44.9
COc1cc(CN(CCN(C)C)Cc2ccccc2)ccc1OCc1ccccc1	GPR7 antag 44 | GPR7 antag conf 57 | MCHR1 antag 34
Cc1ccc(-c2cc(Cc3ccncc3)c(=O)[nH]n2)cc1	none (no result: DAGLB inhibitor)
O=C(Nc1cccc(S(=O)(=O)N2CCCCC2)c1)c1ccc2c(=O)n3c(nc2c1)CCCCC3	GPR7 antag 27.7 | GPR7 antag conf inactive | MCHR1 antag 77.0
CN(C)/C=C1/C(=O)N(c2ccc([N+](=O)[O-])cc2)N=C1c1ccccc1	none (no result: DAGLB inhibitor)
O=C(Cc1ccc(Cl)cc1)Nc1cc(S(=O)(=O)N2CCOCC2)ccc1N1CCCC1	none
CC(C)N(C(=O)[C@H]1C[C@H](CC(=O)NC(C)(C)C)C(=O)N2CCc3c([nH]c4cc(-c5ccco5)ccc34)[C@]12C)C(C)C	none (no result: HCV NS3 hel inh, FID counter, GPR7 antag, core dimer inh)
CCOc1ccc(N(C)S(=O)(=O)c2cc(-c3cc(C)no3)ccc2C)cc1	GPR7 antag 32.0 | GPR7 antag conf inactive | MCHR1 antag 73.9
COc1ccc(C2=NN(c3ccccc3)C(=O)/C2=C\c2ccc(O)c(OC)c2)cc1	GPR7 antag 30 | GPR7 antag conf inactive | MCHR1 antag 26

Assay outcomes (PubChem)
